Assay results taken from ChEMBL document CHEMBL1122285, “New myocardial imaging agents: stabilization of radioiodine as a terminal vinyl iodide moiety on tellurium fatty acids” (J Med Chem, 1983).

Legend:
Rattus norvegicus [1] = experiment: Tested for distribution of radioactivity of iodine 125 in blood of rat after 5 min of intravenous administration; format: ADME, organism-based; conditions: in vivo
Outline: (§1)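 Fischer 344 rats, four per time point, under ether anaesthesia. Each received ~8.6 μCi of 125I-labelled fatty acid (sp act ~20 mCi/mmol) by lateral tail vein in 0.5 mL 6% bovine serum albumin with 10% final ethanol, filtered before injection. Percent injected dose/g was calculated against injectate standards and reported as mean (range). Thyroid weight was taken as body weight × 7.5 mg/100 g.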

Rattus norvegicus [2] = experiment: Tested for distribution of radioactivity iodine 125 in heart of rat after 30 min of intravenous administration (value in parentheses indicates range); format: ADME, organism-based; conditions: in vivo, 0.5 h; outline: as §1
Rattus norvegicus [3] = experiment: Tested for distribution of radioactivity of iodine 125 in thyroid of rat after 30 min of intravenous administration; format: ADME, organism-based, Thyroid gland; conditions: in vivo, 0.5 h; outline: as §1
Rattus norvegicus [4] = experiment: Tested for distribution of radioactivity of iodine 125 in kidney of rat after 2 hours of intravenous administration; format: ADME, organism-based; conditions: in vivo; outline: as §1
Rattus norvegicus [5] = experiment: Tested for distribution of radioactivity of iodine 125 in liver of rat after 4 hr of intravenous administration; format: ADME, organism-based; conditions: in vivo; outline: as §1
Rattus norvegicus [6] = experiment: Tested for distribution of radioactivity of iodine 125 in lungs of rat after 30 min of intravenous administration; format: ADME, organism-based, Lung; conditions: in vivo, 0.5 h; outline: as §1
Rattus norvegicus [7] = experiment: Tested for distribution of radioactivity of iodine 125 in lungs of rat after 5 min of intravenous administration; format: ADME, organism-based, Lung; conditions: in vivo; outline: as §1
Rattus norvegicus [8] = experiment: Tested for distribution of radioactivity of iodine 125 in heart of rat after 5 min of intravenous administration; format: ADME, organism-based; conditions: in vivo; outline: as §1
Rattus norvegicus [9] = experiment: Tested for distribution of radioactivity of iodine 125 in liver of rat after 30 min of intravenous administration; format: ADME, organism-based; conditions: in vivo, 0.5 h; outline: as §1
Rattus norvegicus [10] = experiment: Tested for distribution of radioactivity iodine 125 in heart of rat after 4 hours of intravenous administration; format: ADME, organism-based; conditions: in vivo; outline: as §1
Rattus norvegicus [11] = experiment: Tested for distribution of radioactivity of iodine 125 in thyroid of rat after 60 min of intravenous administration; format: ADME, organism-based, Thyroid gland; conditions: in vivo, 1 h; outline: as §1
Rattus norvegicus [12] = experiment: Tested for distribution of radioactivity of iodine 125 in thyroid of rat after 2 hr of intravenous administration; format: ADME, organism-based, Thyroid gland; conditions: in vivo; outline: as §1
Rattus norvegicus [13] = experiment: Tested for distribution of radioactivity of iodine 125 in lungs of rat after 2 hours of intravenous administration; format: ADME, organism-based, Lung; conditions: in vivo; outline: as §1
Rattus norvegicus [14] = experiment: Tested for distribution of radioactivity of iodine 125 in blood of rat after 60 min of intravenous administration; format: ADME, organism-based; conditions: in vivo, 1 h; outline: as §1
Rattus norvegicus [15] = experiment: Tested for distribution of radioactivity of iodine 125 in blood of rat after 4 hours of intravenous administration; format: ADME, organism-based; conditions: in vivo; outline: as §1
Rattus norvegicus [16] = experiment: Tested for distribution of radioactivity of iodine 125 in kidney of rat after 5 min of intravenous administration; format: ADME, organism-based; conditions: in vivo; outline: as §1
Rattus norvegicus [17] = experiment: Tested for distribution of radioactivity of iodine 125 in lungs of rat after 60 min of intravenous administration; format: ADME, organism-based, Lung; conditions: in vivo, 1 h; outline: as §1
Rattus norvegicus [18] = experiment: Tested for distribution of radioactivity of iodine 125 in thyroid of rat after 4 hr of intravenous administration; format: ADME, organism-based, Thyroid gland; conditions: in vivo; outline: as §1
Rattus norvegicus [19] = experiment: Tested for distribution of radioactivity iodine 125 in heart of rat after 60 min of intravenous administration; format: ADME, organism-based; conditions: in vivo, 1 h; outline: as §1
Rattus norvegicus [20] = experiment: Tested for distribution of radioactivity of iodine 125 in liver of rat after 5 min of intravenous administration; format: ADME, organism-based; conditions: in vivo; outline: as §1
Rattus norvegicus [21] = experiment: Tested for distribution of radioactivity of iodine 125 in thyroid of rat after 5 min of intravenous administration; format: ADME, organism-based, Thyroid gland; conditions: in vivo; outline: as §1
Rattus norvegicus [22] = experiment: Tested for distribution of radioactivity of iodine 125 in liver of rat after 2 hr of intravenous administration; format: ADME, organism-based; conditions: in vivo; outline: as §1
Rattus norvegicus [23] = experiment: Tested for distribution of radioactivity of iodine 125 in blood of rat after 2 hour of intravenous administration; format: ADME, organism-based; conditions: in vivo; outline: as §1
Rattus norvegicus [24] = experiment: Tested for distribution of radioactivity of iodine 125 in kidney of rat after 30 min of intravenous administration; format: ADME, organism-based; conditions: in vivo, 0.5 h; outline: as §1
Rattus norvegicus [25] = experiment: Tested for distribution of radioactivity of iodine 125 in kidney of rat after 4 hours of intravenous administration; format: ADME, organism-based; conditions: in vivo; outline: as §1
[26] = Tested for distribution of radioactivity of iodine 125 in kidney of rat after 60 min of intravenous administration; format: ADME; conditions: in vivo, 1 h; outline: as §1
Rattus norvegicus [27] = experiment: Tested for distribution of radioactivity of iodine 125 in liver of rat after 60 min of intravenous administration; format: ADME, organism-based; conditions: in vivo, 1 h; outline: as §1
Rattus norvegicus [28] = experiment: Tested for distribution of radioactivity in heart of rat after 2 hours of intravenous administration; format: ADME, organism-based; conditions: in vivo; outline: as §1
Rattus norvegicus [29] = experiment: Tested for distribution of radioactivity of iodine 125 in blood of rat after 30 min of intravenous administration; format: ADME, organism-based; conditions: in vivo, 0.5 h; outline: as §1

With `O=C(O)CCCCC[Te]CCCCCCCCC/C=C/I` the Injected dose/g (Rattus norvegicus [1]) was 0.26%, the Injected dose/g (Rattus norvegicus [2]) was 2.78% and the Injected dose/g (Rattus norvegicus [3]) was 13.5%. For the same compound, the Injected dose/g (Rattus norvegicus [4]) was 0.88%, the Injected dose/g (Rattus norvegicus [5]) was 4.4% and the Injected dose/g (Rattus norvegicus [6]) was 0.96%. For the same compound, the Injected dose/g (Rattus norvegicus [7]) was 1.29%, the Injected dose/g (Rattus norvegicus [8]) was 3.47% and the Injected dose/g (Rattus norvegicus [9]) was 5.63%. It also gave an Injected dose/g (Rattus norvegicus [10]) of 2.37%, an Injected dose/g (Rattus norvegicus [11]) of 22.2% and an Injected dose/g (Rattus norvegicus [12]) of 43.8%. It also gave an Injected dose/g (Rattus norvegicus [13]) of 1%, an Injected dose/g (Rattus norvegicus [14]) of 0.22% and an Injected dose/g (Rattus norvegicus [15]) of 0.27%. It also gave an Injected dose/g (Rattus norvegicus [16]) of 1.05%, an Injected dose/g (Rattus norvegicus [17]) of 1% and an Injected dose/g (Rattus norvegicus [18]) of 69.8%. The Injected dose/g (Rattus norvegicus [19]) was 2.96%, the Injected dose/g (Rattus norvegicus [20]) was 6.18% and the Injected dose/g (Rattus norvegicus [21]) was 8.54%. It also gave an Injected dose/g (Rattus norvegicus [22]) of 4.78%, an Injected dose/g (Rattus norvegicus [23]) of 0.23% and an Injected dose/g (Rattus norvegicus [24]) of 0.89%. For the same compound, the Injected dose/g (Rattus norvegicus [25]) was 0.77%, the Injected dose/g [26] was 0.95% and the Injected dose/g (Rattus norvegicus [27]) was 5.33%. For the same compound, the Injected dose/g (Rattus norvegicus [28]) was 2.86% and the Injected dose/g (Rattus norvegicus [29]) was 0.22%.
